Data set [1] concerns Mus musculus. As to the kind of experiment: Effect on development of dependence to morphine in Swiss Webster mouse assessed as increase in naloxone ED50 for eliciting withdrawal jumping at 0.24 nmol, icv after 24 hrs relative to control. Type of data set: functional, organism-based. The gist of the method:
(§1)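 Male Swiss Webster mice, 20-25 g. Given icv injection (4 µL saline vehicle) immediately after sc implantation of a 50 mg morphine or placebo pellet. At 24 and 72 h, naloxone given sc (10 mL/kg saline) and ED50 taken for precipitated withdrawal jumping (Way method). Groups of 4-5 mice per ED50.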

The test system of data set [2] is Mus musculus. In words: Inhibition of morphine-induced analgesia in Swiss Webster mouse assessed as change in morphine ED50 at 2.4 nmol, icv after 2 hrs by tail flick test. Type of data set: functional, organism-based. For orientation: In hot-plate and tail-flick tests a longer latency is read as antinociception.
Data set [3] relates to Mus musculus. As to the kind of experiment: Effect on development of dependence to morphine in Swiss Webster mouse assessed as increase in naloxone ED50 for eliciting withdrawal jumping at 0.24 nmol, icv after 72 hrs relative to control. It counts as functional, organism-based. The gist of the method: as §1
Data set [4] relates to Mus musculus. As to the kind of experiment: Toxicity in icv dosed Swiss Webster mouse assessed as suppression of startle reflex to loud and abrupt auditory stimulus. It counts as organism-based. The note with it: in vivo, icv_or_intrathecal. The gist of the method: (§2)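 Male Swiss Webster mice, 20-25 g, observed after icv injection in 4 µL saline. Recorded: lethality and preceding tonic convulsions within 1.5 h, lethargy, startle reflex to hand clap, locomotor activity, and tail-flick latency.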

For data set [5], the system named is Mus musculus. In words: Analgesic activity in Swiss Webster mouse at 4 nmol, icv after 10 to 120 mins by tail flick test. It counts as functional, organism-based. The gist of the method:
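Male Swiss Webster mice, 20-25 g. Compound given icv in 4 µL saline (working solution from ethanol/0.05 N HCl stock, evaporated under nitrogen). Agonist activity read by modified D'Amour-Smith tail-flick at intervals out to 2 h post-injection. Saline icv controls given in the same volume.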

For data set [6], the system named is Mus musculus. In words: Toxicity in Swiss Webster mouse assessed as lethargic behavior at 4 nmol, icv. The note with it: in vivo, icv_or_intrathecal. Type of data set: organism-based. The gist of the method:
as §2

Data set [7] has as its system Mus musculus. In words: Toxicity in icv dosed Swiss Webster mouse assessed as change in tail flick latency. It counts as organism-based. The following applies: in vivo, icv_or_intrathecal. Summed up: as §2
The test system of data set [8] is Mus musculus. In words: Toxicity in icv dosed Swiss Webster mouse assessed as decrease in locomotor activity. The note with it: in vivo, icv_or_intrathecal. It counts as organism-based. Summed up: as §2
Data set [9] has as its system Mus musculus. As to the kind of experiment: Toxicity in Swiss Webster mouse assessed as tonic convulsions at 4.8 nmol, icv. Type of data set: organism-based. The note with it: in vivo, icv_or_intrathecal. The gist of the method:
as §2

For data set [10], the system named is Mus musculus. In words: Toxicity in Swiss Webster mouse assessed as lethality at 4.8 nmol, icv after 1.5 hrs. The note with it: in vivo, icv_or_intrathecal. It counts as organism-based. The gist of the method:
as §2

The subject of data set [11] is Mus musculus. In words: Toxicity in icv dosed Swiss Webster mouse assessed as lethargic behavior. Type of data set: organism-based. The note with it: in vivo, icv_or_intrathecal. The gist of the method: as §2
Data set [12] deals with Mus musculus. In words: Toxicity in Swiss Webster mouse assessed as mortality at 2.4 nmol, icv. The note with it: in vivo, icv_or_intrathecal. It counts as organism-based. The gist of the method:
as §2

SMILES strings stand for the structures. Active and inactive are the calls of the source. The calls are words filed in the database; no cut-off is given here.

In the case of `O=C1CC[C@@]2(O)[C@H]3Cc4ccc(O)c5c4[C@@]2(CCN3CC2CC2)[C@H]1O5`, the outcome in [1] and in data set [3] was inactive. In addition, the inhibition entry in data set [2] was “inactive”.
In the case of `O=C(O)CCCc1ccc(N(CCCl)CCCl)cc1` [CHLORAMBUCIL], the Activity entry in data set [4] was “Non-toxic”; in [6], “Toxic”; in data set [7], “Non-toxic”; in data set [8], “Toxic”. Moreover, in [5], the outcome was inactive. For the same compound, the inhibition result in data set [2] is “inactive”.
For `Oc1ccc2c3c1O[C@H]1[C@H](N(CCCl)CCCl)CC[C@@]4(O)[C@@H](C2)N(CC2CC2)CC[C@]314`, the Activity entry in data set [4] is listed as “Non-toxic”; in data set [9], “Toxic”; in data set [10] it was “Toxic”; in data set [7], “Non-toxic”; in data set [11] it was “Toxic”; in data set [12], “Toxic”. In addition, the Activity result in [8] is recorded as “Toxic”.

The record behind these values is ChEMBL document CHEMBL3228038 (J Med Chem, 1979).
